Data: ChEMBL document CHEMBL3872223, “Synthetic, enzyme kinetic, and protein crystallographic studies of C-β-d-glucopyranosyl pyrroles and imidazoles reveal and explain low nanomolar inhibition of human liver glycogen phosphorylase” (Eur J Med Chem, 2016)
Active and inactive are the calls of the source. No cut-off for these calls is given here.

How the values were obtained:
[1] = target: T1, Glycogen phosphorylase, muscle form (Oryctolagus cuniculus, UniProt P00489); experiment: Competitive inhibition of rabbit muscle glycogen phosphorylase-b in presence of varying glucose-1-phosphate levels and AMP
T1 sequence (P00489 whole entry): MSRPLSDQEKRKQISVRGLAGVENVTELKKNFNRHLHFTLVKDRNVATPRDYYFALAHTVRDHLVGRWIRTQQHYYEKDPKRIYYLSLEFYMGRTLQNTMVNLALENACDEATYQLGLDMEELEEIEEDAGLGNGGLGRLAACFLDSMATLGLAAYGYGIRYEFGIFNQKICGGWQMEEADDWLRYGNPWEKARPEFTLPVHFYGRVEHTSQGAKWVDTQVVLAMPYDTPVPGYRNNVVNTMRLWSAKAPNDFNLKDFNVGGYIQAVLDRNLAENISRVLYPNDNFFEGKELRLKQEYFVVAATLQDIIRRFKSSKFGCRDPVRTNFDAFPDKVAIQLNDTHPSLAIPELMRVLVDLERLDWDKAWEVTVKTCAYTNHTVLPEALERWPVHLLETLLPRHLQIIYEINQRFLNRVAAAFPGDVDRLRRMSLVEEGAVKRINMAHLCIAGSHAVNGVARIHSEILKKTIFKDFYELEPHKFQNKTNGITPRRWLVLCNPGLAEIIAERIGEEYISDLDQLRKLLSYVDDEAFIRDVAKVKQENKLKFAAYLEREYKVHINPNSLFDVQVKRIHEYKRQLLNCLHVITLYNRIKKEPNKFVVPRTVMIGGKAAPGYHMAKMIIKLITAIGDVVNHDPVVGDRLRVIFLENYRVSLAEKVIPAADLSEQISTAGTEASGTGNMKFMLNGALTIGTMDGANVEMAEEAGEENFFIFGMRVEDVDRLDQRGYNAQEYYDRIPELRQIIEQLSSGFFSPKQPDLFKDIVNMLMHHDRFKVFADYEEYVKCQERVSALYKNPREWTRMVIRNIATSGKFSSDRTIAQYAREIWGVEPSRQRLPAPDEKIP

[2] = target: T1, Glycogen phosphorylase, muscle form; experiment: Inhibition of rabbit muscle glycogen phosphorylase-b assessed as release of inorganic phosphate from glucose-1-phosphate in presence of AMP and glycogen
Procedure, shortened: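 Isolated rabbit skeletal muscle GPb was assayed in 30 mM imidazole/HCl pH 6.8 with 60 mM KCl, 0.6 mM EDTA and 0.6 mM DTT. […] Initial velocities were derived from pseudo-first order rate constants.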

[3] = target: T1, Glycogen phosphorylase, muscle form; experiment: Competitive inhibition of rabbit muscle glycogen phosphorylase-a assessed as release of inorganic phosphate using varying levels of glucose-1-phosphate and constant concentration of AMP and glycogen measured after 1 min by Dixon plot method
Procedure, shortened: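 Rabbit muscle GPa was made by phosphorylating rmGPb with a truncated catalytic γ subunit of rabbit muscle phosphorylase kinase. It was assayed in 30 mM imidazole/HCl pH 6.8 containing 60 mM KCl, 0.6 mM EDTA, 0.6 mM DTT and 0.2% w/v glycogen, with Glc-1-P and inhibitor both varied. Initial velocities were calculated from pseudo-first order rate constants.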

[4] = target: T2, Glycogen phosphorylase, liver form (Homo sapiens, UniProt P06737); experiment: (§1) Competitive inhibition of His6-tagged human liver glycogen phosphorylase-a expressed in Escherichia coli BL21 Gold (DE3) assessed as release of inorganic phosphate using varying levels of glucose-1-phosphate and constant concentration of AMP and glycogen measured after 1 min by Dixon plot method
T2 sequence (P06737 whole entry): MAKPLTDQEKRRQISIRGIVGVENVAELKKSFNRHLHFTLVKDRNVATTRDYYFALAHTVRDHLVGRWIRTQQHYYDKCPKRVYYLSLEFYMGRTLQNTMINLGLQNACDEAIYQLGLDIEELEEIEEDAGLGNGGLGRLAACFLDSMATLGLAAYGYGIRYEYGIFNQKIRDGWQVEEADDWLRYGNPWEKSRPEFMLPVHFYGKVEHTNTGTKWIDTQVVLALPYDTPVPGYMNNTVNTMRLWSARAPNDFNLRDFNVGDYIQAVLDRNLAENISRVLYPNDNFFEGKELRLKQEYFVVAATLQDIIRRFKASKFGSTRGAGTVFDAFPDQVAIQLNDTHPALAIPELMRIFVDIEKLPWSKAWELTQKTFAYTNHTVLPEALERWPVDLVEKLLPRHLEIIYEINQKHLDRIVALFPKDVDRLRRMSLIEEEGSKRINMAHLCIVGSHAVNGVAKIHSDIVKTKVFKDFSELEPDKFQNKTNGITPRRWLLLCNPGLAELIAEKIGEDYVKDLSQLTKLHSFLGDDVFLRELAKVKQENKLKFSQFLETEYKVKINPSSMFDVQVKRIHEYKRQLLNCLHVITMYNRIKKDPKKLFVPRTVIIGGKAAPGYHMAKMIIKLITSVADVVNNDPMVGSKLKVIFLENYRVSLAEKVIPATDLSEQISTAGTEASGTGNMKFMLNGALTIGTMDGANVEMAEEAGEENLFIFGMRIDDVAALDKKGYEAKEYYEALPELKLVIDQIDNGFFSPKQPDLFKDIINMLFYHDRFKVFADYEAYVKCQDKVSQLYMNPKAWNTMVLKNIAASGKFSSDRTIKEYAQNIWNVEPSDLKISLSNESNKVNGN

[5] = target: T3, Glycogen phosphorylase, liver form (Homo sapiens) (UniProt P06737); experiment: as §1, with “Lineweaver-Burk” for “Dixon”; assay type: tissue-based
T3 sequence (whole entry): T2 sequence (P06737 whole entry)

Row | Ki [1] | IC50 [2] | Ki [3] | Ki [4] | inhibition [5] | SMILES
1 |  | 625 µM |  |  |  | OC[C@H]1O[C@@H](c2cc3ccccc3[nH]2)[C@H](O)[C@@H](O)[C@@H]1O
2 |  |  | 226 nM | 0.156 µM | Active | OC[C@H]1O[C@@H](c2nc(-c3ccccc3)c[nH]2)[C@H](O)[C@@H](O)[C@@H]1O
3 |  |  | 65 nM | 0.026 µM | Active | OC[C@H]1O[C@@H](c2nc(-c3ccc4ccccc4c3)c[nH]2)[C@H](O)[C@@H](O)[C@@H]1O

More lines, now with the values behind:

Row | SMILES | Ki [1] | IC50 [2] | Ki [3] | Ki [4] | inhibition [5]
4 | O=C1CNC(=S)N1 [THIOHYDANTOIN] | 5.1 µM |  |  |  | 
5 | OC[C@H]1O[C@H](O)[C@H](O)[C@@H](O)[C@@H]1O |  |  |  | 4280 µM | 
